According to paper PMC7312786 (Biochemistry, 2018):
Values joined by “and” are separate entries in the source; they are usually repeats but may differ in a detail not shown here. Equal values may be shown once.

Experiments:
hpol η [1] = molecular target: T1, hpol η (Homo sapiens, UniProt Q9Y253); experiment: Steady-state kinetic analysis of hpol η activity; format: biochemical
T1 sequence (Q9Y253 1-437): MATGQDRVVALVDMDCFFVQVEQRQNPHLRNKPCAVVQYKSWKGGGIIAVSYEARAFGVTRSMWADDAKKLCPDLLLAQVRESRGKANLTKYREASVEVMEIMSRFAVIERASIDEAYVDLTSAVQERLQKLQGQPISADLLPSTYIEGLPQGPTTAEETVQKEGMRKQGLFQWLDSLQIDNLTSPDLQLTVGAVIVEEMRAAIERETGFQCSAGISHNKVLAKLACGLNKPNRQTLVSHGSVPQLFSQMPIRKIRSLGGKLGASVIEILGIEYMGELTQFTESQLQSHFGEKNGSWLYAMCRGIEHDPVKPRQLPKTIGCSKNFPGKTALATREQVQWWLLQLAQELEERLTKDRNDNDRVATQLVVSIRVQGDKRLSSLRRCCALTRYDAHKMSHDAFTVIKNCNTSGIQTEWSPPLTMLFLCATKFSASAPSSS

hpol ι = molecular target: T2, hpol ι (Homo sapiens, UniProt Q9UNA4); experiment: Gel-based pol extension assay, hpol ι; format: biochemical; conditions: relative to hpol η / hRev1
T2 sequence (Q9UNA4 1-446): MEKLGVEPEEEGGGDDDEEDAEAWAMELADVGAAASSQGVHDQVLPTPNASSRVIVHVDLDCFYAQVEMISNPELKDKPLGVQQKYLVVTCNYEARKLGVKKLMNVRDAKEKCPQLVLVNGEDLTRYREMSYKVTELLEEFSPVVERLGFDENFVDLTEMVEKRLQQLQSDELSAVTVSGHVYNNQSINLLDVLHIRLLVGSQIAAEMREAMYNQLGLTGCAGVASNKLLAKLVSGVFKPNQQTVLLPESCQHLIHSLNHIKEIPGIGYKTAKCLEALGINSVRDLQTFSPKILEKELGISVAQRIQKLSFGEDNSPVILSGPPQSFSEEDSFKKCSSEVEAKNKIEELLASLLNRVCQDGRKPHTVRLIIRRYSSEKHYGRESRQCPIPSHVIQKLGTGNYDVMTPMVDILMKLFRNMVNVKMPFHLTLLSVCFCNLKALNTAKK
Procedure, shortened: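 Gel extension assay with hpol ι core (residues 1–446) or hpol κ core (residues 19–526). Enzyme 2 nM preincubated 5 min with increasing test compound in 50 mM HEPES pH 7.5, 50 mM NaCl, 1 mM DTT, 0.1 mg/mL BSA, 10% glycerol. Started at 37 °C with 200 nM FAM-labeled 13/18-mer primer–template, 10 μM each dNTP, 5 mM MgCl₂. Quench: 20 mM EDTA/95% formamide, 95 °C. Triplicate; IC50 mean ± SD.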

[2] = molecular target: T3, hpol η binding to primer–template DNA (Homo sapiens, UniProt Q9Y253); experiment: Fluorescence anisotropy DNA binding assay; conditions: 1–12 μM inhibitor, also above the IC50
T3 sequence (Q9Y253 1-437): T1 sequence (Q9Y253 1-437)

hpol β = hpol β (Homo sapiens, UniProt P06746); experiment: Fluorescence-based pol activity assay, hpol β; format: biochemical; conditions: 20 μM PNR-7-02
[3] = tested on: hpol η-deficient HAP-1 cells; experiment: Cell viability; format: cell-based, human
Procedure, shortened: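 HAP-1 parental or CRISPR hpol η-null cells in IMDM with 10% FBS and 1% antibiotic/antimycotic, passage 8–10, seeded 5000 cells/well. Next day: CDDP 0–100 μM alone or with 0.1 or 1 μM test compound, 48 h. Cells washed twice in DPBS, then 2 μM Calcein-AM for 30 min at 25 °C; fluorescence ex 490/em 520 nm. Viability as % of untreated. […] Combination index by Chou–Talalay.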

hpol η [4] = molecular target: T1, hpol η; experiment: Gel-based pol extension assay, hpol η; format: biochemical; conditions: read-out: IC50, hpol η, gel-based assay; best-fit value (95% confidence interval), three experiments
hRev1 = molecular target: T4, hRev1 (Homo sapiens, UniProt Q9UBZ9); experiment: Gel-based pol extension assay, hRev1; format: biochemical; conditions: read-out: IC50, hRev1, gel-based assay; best-fit value (95% confidence interval), three experiments
T4 sequence (Q9UBZ9 330-833): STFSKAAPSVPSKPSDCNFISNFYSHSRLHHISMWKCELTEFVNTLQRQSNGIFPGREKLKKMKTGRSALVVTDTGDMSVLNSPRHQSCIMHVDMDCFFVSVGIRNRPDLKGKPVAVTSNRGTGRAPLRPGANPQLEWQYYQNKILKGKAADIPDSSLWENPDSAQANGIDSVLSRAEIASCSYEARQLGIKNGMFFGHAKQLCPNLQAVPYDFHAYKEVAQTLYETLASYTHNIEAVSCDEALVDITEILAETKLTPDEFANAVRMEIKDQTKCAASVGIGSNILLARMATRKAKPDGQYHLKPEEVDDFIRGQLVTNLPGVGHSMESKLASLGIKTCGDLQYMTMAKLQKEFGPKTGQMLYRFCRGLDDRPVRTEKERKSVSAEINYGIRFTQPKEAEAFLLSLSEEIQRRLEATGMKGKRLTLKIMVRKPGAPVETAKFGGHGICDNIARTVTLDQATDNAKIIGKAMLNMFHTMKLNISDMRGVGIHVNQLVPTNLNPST

hpol η [5] = molecular target: T1, hpol η; experiment: Fluorescence-based DNA polymerase activity assay, hpol η; format: biochemical; conditions: 20 μM PNR-7-02; mean (±SD), three experiments

SMILES: O=C1NC(=S)NC(=O)C1=Cc1cn(Cc2ccc3ccccc3c2)c2ccc(Cl)cc12 [PNR-7-02, 5-((5-chloro-1-(naphthalen-2-ylmethyl)-1H-indol-3-yl)methylene)-2-thioxodihydropyrimidine-4,6-(1H,5H)-dione]
- Effect on KM,dTTP of hpol η (hpol η [1]; 0–9 μM PNR-7-02): nonlinear increase
- Effect on kcat of hpol η (hpol η [1]; PNR-7-02 near or below the IC50): no change
- Increase in IC50 against hpol η (so in the source); first of 'hpols η and κ') (hpol ι): ~3 fold
- Change in Kd,DNA for hpol η binding to DNA [2]: less than 20%
- Effect on hpol β (hpol β): no effect
- Pol activity relative to DMSO control, hpol β (hpol β; mean (±SD)): 103 (±8) %
- Effect of adding PNR-7-02 on toxicity of CDDP ([3]; hpol η-deficient cells): does not have a notable effect
- Combination index with CDDP ([3]; hpol η-deficient cells, 0.1 μM PNR-7-02): 1.02
- Combination index with CDDP ([3]; hpol η-deficient cells, 1 μM PNR-7-02): 0.90
- EC50 ([3]; read-out: EC50, cell viability, PNR-7-02 alone, hpol η-deficient HAP-1, 48 h): 5.6 µM
- IC50 (hpol η [4]): 8 µM
- IC50 (hRev1): 8 µM
- Pol activity relative to DMSO control, hpol η (hpol η [5]): 4.4 (±3.8) % and < 5%
